Assay results reported in ChEMBL document CHEMBL1154046, “Synthesis of some urea and thiourea derivatives of 3-phenyl/ethyl-2-thioxo-2,3-dihydrothiazolo[4,5-d]pyrimidine and their antagonistic effects on haloperidol-induced catalepsy and oxidative stress in mice” (2009).

Key:
Assay type in all cases: functional
Settings in all cases: route intraperitoneal, in the assay text read “ip” for “po”
Mus musculus [1] = assay: Inhibition of haloperidol-induced catalepsy in Swiss albino mouse assessed as time elapsed until release of forepaw from bar at 100 mg/kg, […] 30 min prior to haloperidol challenge measured after 60 mins by bar test
How it was run: (§1)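 Adult male pathogen-free Swiss albino mice (18–25 g), n = 5 per group, each used once. Compounds at 100 mg/kg i.p. were given as a suspension in 0.5% gum acacia 30 min before haloperidol 5 mg/kg i.p. Forepaws were placed on a horizontal bar 9 cm high, and descent time was recorded every 30 min for 3 h. Testing ran at 23 ± 1 °C under 20 lux. Values are mean ± S.E.M.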

Mus musculus [2] = assay: Inhibition of haloperidol-induced catalepsy in Swiss albino mouse at 100 mg/kg, […] 30 min prior to haloperidol challenge by bar test relative to haloperidol control
How it was run: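 Mice received compound at 100 mg/kg i.p. (in 0.5% gum acacia) 30 min before haloperidol 5 mg/kg i.p., n = 5. The bar test was run every 30 min over 3 h, and descent times were summed as CDT [3 h]. Haloperidol CDT minus vehicle CDT was set as 100% catalepsy, and % inhibition was calculated against it.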

Mus musculus [3] = assay: Inhibition of haloperidol-induced catalepsy in Swiss albino mouse assessed as time elapsed until release of forepaw from bar at 100 mg/kg, […] 30 min prior to haloperidol challenge measured after 180 mins by bar test; how it was run: as §1
Mus musculus [4] = assay: Inhibition of haloperidol-induced catalepsy in Swiss albino mouse assessed as time elapsed until release of forepaw from bar at 100 mg/kg, […] 30 min prior to haloperidol challenge measured after 90 mins by bar test; how it was run: as §1
Mus musculus [5] = assay: Inhibition of haloperidol-induced catalepsy in Swiss albino mouse assessed as time elapsed until release of forepaw from bar at 100 mg/kg, […] 30 min prior to haloperidol challenge measured after 30 mins by bar test; how it was run: as §1
Mus musculus [6] = assay: Inhibition of haloperidol-induced catalepsy in Swiss albino mouse assessed as time elapsed until release of forepaw from bar at 100 mg/kg, […] 30 min prior to haloperidol challenge measured after 120 mins by bar test; how it was run: as §1
Mus musculus [7] = assay: Inhibition of haloperidol-induced catalepsy in Swiss albino mouse assessed as time elapsed until release of forepaw from bar at 100 mg/kg, […] 30 min prior to haloperidol challenge measured after 150 mins by bar test; how it was run: as §1

SMILES | Catalepsy time (forepaw descent time) (Mus musculus [1]) [min] | inhibition (INH) (Mus musculus [2]) [%] | Catalepsy duration (time to release forepaw from bar) (Mus musculus [3]) [min] | catalepsy descent time (Mus musculus [4]) [min] | descent time (Mus musculus [5]) [min] | catalepsy descent time (Mus musculus [6]) [min] | Time to forepaw release from bar (Mus musculus [7]) [min]
S=C(Nc1ccccc1Cl)Nc1ncnc2c1sc(=S)n2-c1ccccc1 | 1.93 | 62.6 | 3.97 | 3.08 | 1.07 | 2.63 | 4.02
O=C(Nc1ccccc1F)Nc1ncnc2c1sc(=S)n2-c1ccccc1 | 2.1 | 51.2 | 2.63 | 2.77 | 1.38 | 2.35 | 2.53
CCn1c(=S)sc2c(NC(=O)Nc3ccc(F)cc3)ncnc21 | 1.65 | 55.1 | 3.95 | 1.88 | 1.1 | 3.07 | 3.12
CCn1c(=S)sc2c(NC(=O)Nc3ccccc3F)ncnc21 | 1.98 | 53.4 | 2.95 | 2.3 | 1.12 | 2.88 | 3.1
S=C(Nc1ccccc1)Nc1ncnc2c1sc(=S)n2-c1ccccc1 | 0.967 | 51 | 3.62 | 1.25 | 1.1 | 3.2 | 3.6
O=[N+]([O-])c1ccccc1NC(=S)Nc1ncnc2c1sc(=S)n2-c1ccccc1 | 1.15 | 45.4 | 3.87 | 1.15 | 0.7 | 1.55 | 3.9
COc1ccc(NC(=S)Nc2ncnc3c2sc(=S)n3-c2ccccc2)cc1 | 1.1 | 43.1 | 2.22 | 1.72 | 1.17 | 2.63 | 2.87
O=C(Nc1ccccc1Cl)Nc1ncnc2c1sc(=S)n2-c1ccccc1 | 1.97 | 53 | 2.9 | 2.4 | 1.27 | 2.78 | 2.92
CCn1c(=S)sc2c(NC(=O)Nc3ccccc3[N+](=O)[O-])ncnc21 | 2.8 | 70.9 | 3.8 | 3.48 | 1.7 | 3.3 | 3.75
COc1ccc(NC(=O)Nc2ncnc3c2sc(=S)n3-c2ccccc2)cc1 | 1.53 | 39 | 2.15 | 1.67 | 0.95 | 2.25 | 2.08
S=C(Nc1ccc(Cl)cc1)Nc1ncnc2c1sc(=S)n2-c1ccccc1 | 2.45 | 62.6 | 4.47 | 2.55 | 0.967 | 2.8 | 3.48
CCn1c(=S)sc2c(NC(=O)Nc3ccccc3)ncnc21 | 2.03 | 47.8 | 3.32 | 2.12 | 0.817 | 2.4 | 2.22
O=C(Nc1ccc([N+](=O)[O-])cc1)Nc1ncnc2c1sc(=S)n2-c1ccccc1 | 1.32 | 49.7 | 3.93 | 1.98 | 0.883 | 2.08 | 3.18
O=C(Nc1ccccc1)Nc1ncnc2c1sc(=S)n2-c1ccccc1 | 2.13 | 49.5 | 3.25 | 1.63 | 0.75 | 2.23 | 3.33
CCn1c(=S)sc2c(NC(=O)Nc3ccc(Cl)cc3)ncnc21 | 2.88 | 64.1 | 4.12 | 2.72 | 1.07 | 2.53 | 3.77
CCn1c(=S)sc2c(NC(=O)Nc3ccc(OC)cc3)ncnc21 | 1.85 | 43.3 | 2.38 | 1.9 | 1.28 | 2.02 | 2.3
CCn1c(=S)sc2c(NC(=S)Nc3ccc(OC)cc3)ncnc21 | 0.717 | 32.3 | 2.23 | 1.53 | 0.433 | 1.9 | 2.1
N[C@@H](Cc1ccc(O)c(O)c1)C(=O)O [LEVODOPA] | 0.633 | 25.1 | 1.8 | 1.43 | 0.317 | 1.47 | 1.42
O=[N+]([O-])c1ccc(NC(=S)Nc2ncnc3c2sc(=S)n3-c2ccccc2)cc1 | 1.88 | 47.5 | 2.65 | 2.18 | 0.967 | 2.45 | 2.68
O=C(Nc1ccc(F)cc1)Nc1ncnc2c1sc(=S)n2-c1ccccc1 | 1.9 | 52.9 | 3.8 | 1.92 | 1.42 | 2.63 | 2.55
O=C(Nc1ccccc1[N+](=O)[O-])Nc1ncnc2c1sc(=S)n2-c1ccccc1 | 1.05 | 44.8 | 2.95 | 2.02 | 0.917 | 2.25 | 2.93
O=C(CCCN1CCC(O)(c2ccc(Cl)cc2)CC1)c1ccc(F)cc1 [HALOPERIDOL] | 3.73 | – | 5 | 4.55 | 3.05 | 5 | 5
